Experimental data of several laboratories.
Lines come from different studies, so protocols differ.
Cell line: MCF7
Observed: cell growth or viability

SMILES | assay | setting | quantity | value
C[C@@H]1CC[C@@H]([C@@](O)(CNCc2cccc3ccccc23)COCc2ccccc2)[C@H](OCc2ccccc2)C1 | MTT | 30 µM, 72 h | inhibition | 90.7%
Cc1ccc(-c2cc(-c3ccc(N(C)C)cc3)c3c(=O)[nH]c(=O)[nH]c3n2)cc1 | MTT | 48 h | IC50 | 10.1 µM
CCOC(=O)c1nn(-c2cccc(Cl)c2)/c(=N/N=C(\C)c2ccc(NC(=O)c3ccccc3)cc2)s1 | MTT | 0.156 µM | viability | 59.2%
O=C(Nc1ccccc1)Nc1ccc(Oc2nnc(-c3ccc(Cl)cc3)c3ccccc23)cc1 | MTT | 78 nM, 24 h | viability | 96.4%
CN(C)C(=O)c1cc2cnc(Nc3ccc(N4CCNCC4)cn3)nc2n1C1CCCC1 |  | 5 days | EC50 | 0.101 µM
COC(=O)COc1c(Cc2cc(C(C)(C)CC(C)(C)C)cc(-n3nc4ccccc4n3)c2OCC(=O)OC)cc(C(C)(C)CC(C)(C)C)cc1-n1nc2ccccc2n1 | MTT |  | GI50 | 3.18 µM
CC(=NNC(=O)c1ccccc1O)c1ccc(Nc2nnc(-c3ccc(Cl)cc3)c3ccccc23)cc1 | MTT | 1.25 µM, 24 h | viability | 90.3%
CC(=O)c1nn(-c2ccc(C)cc2)/c(=N/N=C(\C)c2ccc(NC(=O)c3ccccc3)cc2)s1 | MTT | 0.156 µM | viability | 9.14%
COc1ccc(CNC[C@](O)(COCc2ccc(F)cc2)[C@@H]2CC[C@@H](C)C[C@H]2OCc2ccc(F)cc2)cc1 | MTT | 10 µM, 72 h | inhibition | 97.7%
CC(=O)Nc1ccc(Oc2nnc(-c3ccc(Cl)cc3)c3ccccc23)cc1 | MTT | 1.25 µM | cell death | 93.9%
COc1ccc(-c2cc(-c3cc(OC)ccc3OC)c3c(=O)[nH]c(=O)[nH]c3n2)cc1 | MTT | 48 h | IC50 | 14.3 µM
C[C@@H]1CC[C@@H]([C@](C)(O)Cn2cnc3ccccc32)[C@H](OCc2ccccc2)C1 | MTT | 30 µM, 72 h | inhibition | 98.3%
CCOC(=O)c1nn(-c2cccc(Cl)c2)/c(=N/N=C(\C)c2ccc(NC(=O)c3ccc(Cl)cc3)cc2)s1 | MTT | 0.156 µM | viability | 21.9%
CC(=NNC(N)=S)c1ccc(Nc2nnc(-c3ccc(Cl)cc3)c3ccccc23)cc1 | MTT | 78 nM | cell death | 9.65%
COc1ccccc1CNC[C@@](C)(O)[C@@H]1CC[C@@H](C)C[C@H]1OCc1ccccc1 | MTT | 10 µM, 72 h | inhibition | 46.9%
CC(=NNC(=O)c1ccc(N)cc1)c1ccc(Nc2nnc(-c3ccc(Cl)cc3)c3ccccc23)cc1 | MTT | 2.5 µM | cell death | 94.6%
C=C(COCc1ccc(F)cc1)[C@@H]1CC[C@@H](C)C[C@H]1OCc1ccc(F)cc1 | MTT | 30 µM, 72 h | inhibition | 46.2%
O=C(Nc1ccc(Oc2nnc(-c3ccc(Cl)cc3)c3ccccc23)cc1)c1cccc([N+](=O)[O-])c1 | MTT | 2.5 µM, 24 h | viability | 4.87%
C[C@@H]1CC[C@@H]([C@](C)(O)CNCc2ccc(F)cc2)[C@H](OCc2ccccc2)C1 | MTT | 30 µM, 72 h | inhibition | 73.8%
CC(=O)c1nn(-c2ccccc2Cl)/c(=N/N=C(\C)c2ccc(NC(=O)c3ccccc3)cc2)s1 | MTT | 5 µM | viability | 6.17%
